According to ChEMBL document CHEMBL4033712, “Synthesis and biological evaluation of new C-12(α/β)-(N-) sulfamoyl-phenylamino-14-deoxy-andrographolide derivatives as potent anti-cancer agents” (Bioorg Med Chem Lett, 2017):

Legend:
Format in all cases: functional
EKVX = test: Anticancer activity against human EKVX cells assessed as cell growth at 10 uM after 48 hrs by sulforhodamine B assay relative to control; conditions: read-out: Activity
Method in brief: (§1)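 Single-dose NCI-60 panel screen: compound added at 10 µM and the culture incubated 48 h. The end point was read by protein staining with sulforhodamine B. The value is percent growth of treated cells relative to untreated control cells, reported as a mean graph across the panel.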

ACHN = test: Anticancer activity against human ACHN cells assessed as cell growth at 10 uM after 48 hrs by sulforhodamine B assay relative to control; conditions: read-out: Activity; method in brief: as §1
SK-MEL-2 = test: Anticancer activity against human SK-MEL-2 cells assessed as cell growth at 10 uM after 48 hrs by sulforhodamine B assay relative to control; conditions: SK-MEL-2, 48 h, read-out: Activity; method in brief: as §1
SW-620 = test: Growth inhibition of human SW620 cells incubated for 48 hrs by sulforhodamine B assay; conditions: SW-620, 48 h; for CC50: read-out: LC50 (the source's name)
Method in brief: (§2)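 NCI 60 human tumour cell line panel, five-dose study at 0.01, 0.1, 1, 10 and 100 µM, 48 h incubation. Sulforhodamine B protein-binding dye end point. GI50 (50% decrease in net cell growth), TGI (total growth inhibition) and LC50 (net 50% loss of initial cells) read from log concentration versus % growth inhibition curves.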

MDA-MB-468 = test: Anticancer activity against human MDA-MB-468 cells assessed as cell growth at 10 uM after 48 hrs by sulforhodamine B assay relative to control; conditions: MDA-MB-468, 48 h, read-out: Activity; method in brief: as §1
SNB-75 = test: Anticancer activity against human SNB75 cells assessed as cell growth at 10 uM after 48 hrs by sulforhodamine B assay relative to control; conditions: SNB-75, 48 h, read-out: Activity
Method in brief: (§3)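 NCI-60 single-dose screen: compound added at 10 µM, cultures incubated 48 h. End point by sulforhodamine B protein-binding dye. Value reported as percent growth of treated cells relative to untreated control cells.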

LOX IMVI = test: Anticancer activity against human LOXIMVI cells assessed as cell growth at 10 uM after 48 hrs by sulforhodamine B assay relative to control; conditions: read-out: Activity; method in brief: as §1
HCT-116 = test: Anticancer activity against human HCT116 cells assessed as cell growth at 10 uM after 48 hrs by sulforhodamine B assay relative to control; conditions: HCT-116, 48 h, read-out: Activity; method in brief: as §1
RXF 393 = test: Anticancer activity against human RXF393 cells assessed as cell growth at 10 uM after 48 hrs by sulforhodamine B assay relative to control; conditions: RXF 393, 48 h, read-out: Activity; method in brief: as §1
M14 = test: Anticancer activity against human M14 cells assessed as cell growth at 10 uM after 48 hrs by sulforhodamine B assay relative to control; conditions: M14, 48 h, read-out: Activity; method in brief: as §1
IGROV-1 = test: Growth inhibition of human IGROV1 cells incubated for 48 hrs by sulforhodamine B assay; conditions: IGROV-1, 48 h; for CC50: read-out: LC50 (the source's name)
Method in brief: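 NCI-60 five-dose screen at 0.01, 0.1, 1, 10 and 100 µM, 48 h incubation, sulforhodamine B end point. GI50 (50% decrease in net growth), TGI (total growth inhibition) and LC50 (net 50% loss of initial cells) taken from log concentration versus % growth inhibition curves.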

Malme-3M = test: Anticancer activity against human MALME-3M cells assessed as cell growth at 10 uM after 48 hrs by sulforhodamine B assay relative to control; conditions: read-out: Activity; method in brief: as §1
DU-145 = test: Anticancer activity against human DU145 cells assessed as cell growth at 10 uM after 48 hrs by sulforhodamine B assay relative to control; conditions: DU-145, 48 h, read-out: Activity; method in brief: as §1
KM12 = test: Anticancer activity against human KM12 cells assessed as cell growth at 10 uM after 48 hrs by sulforhodamine B assay relative to control; conditions: KM12, 48 h, read-out: Activity; method in brief: as §1
A498 = test: Anticancer activity against human A498 cells assessed as cell growth at 10 uM after 48 hrs by sulforhodamine B assay relative to control; conditions: A498, 48 h, read-out: Activity; method in brief: as §1
K562 = test: Anticancer activity against human K562 cells assessed as cell growth at 10 uM after 48 hrs by sulforhodamine B assay relative to control; conditions: K562, 48 h, read-out: Activity; method in brief: as §1
U-251 = test: Anticancer activity against human U251 cells assessed as cell growth at 10 uM after 48 hrs by sulforhodamine B assay relative to control; conditions: U-251, 48 h, read-out: Activity; method in brief: as §3
HL-60(TB) = test: Anticancer activity against human HL-60(TB) cells assessed as cell growth at 10 uM after 48 hrs by sulforhodamine B assay relative to control; conditions: HL-60, 48 h, read-out: Activity
Method in brief: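 NCI-60 human tumour panel single-dose screen: cells exposed to 10 µM compound for 48 h. Growth end point read with sulforhodamine B protein-binding dye. Expressed as percent growth of treated cells versus untreated control cells.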

NCI/ADR-RES = test: Anticancer activity against human NCI/ADR-RES cells assessed as cell growth at 10 uM after 48 hrs by sulforhodamine B assay relative to control; conditions: read-out: Activity; method in brief: as §1
OVCAR-5 = test: Anticancer activity against human OVCAR5 cells assessed as cell growth at 10 uM after 48 hrs by sulforhodamine B assay relative to control; conditions: OVCAR-5, 48 h, read-out: Activity; method in brief: as §1
SF-268 = test: Anticancer activity against human SF268 cells assessed as cell growth at 10 uM after 48 hrs by sulforhodamine B assay relative to control; conditions: SF-268, 48 h, read-out: Activity; method in brief: as §1
RPMI-8226 [1] = test: Growth inhibition of human RPMI8226 cells incubated for 48 hrs by sulforhodamine B assay; conditions: RPMI-8226, 48 h; for CC50: read-out: LC50 (the source's name); method in brief: as §2
UACC-257 = test: Anticancer activity against human UACC257 cells assessed as cell growth at 10 uM after 48 hrs by sulforhodamine B assay relative to control; conditions: UACC-257, 48 h, read-out: Activity; method in brief: as §3
NCI-H522 = test: Anticancer activity against human NCI-H522 cells assessed as cell growth at 10 uM after 48 hrs by sulforhodamine B assay relative to control; conditions: NCI-H522, 48 h, read-out: Activity; method in brief: as §1
A549 = test: Anticancer activity against human A549/ATCC cells assessed as cell growth at 10 uM after 48 hrs by sulforhodamine B assay relative to control; conditions: A549, 48 h, read-out: Activity; method in brief: as §1
NCI-H322M = test: Anticancer activity against human NCI-H322M cells assessed as cell growth at 10 uM after 48 hrs by sulforhodamine B assay relative to control; conditions: read-out: Activity; method in brief: as §1
OVCAR-4 = test: Anticancer activity against human OVCAR4 cells assessed as cell growth at 10 uM after 48 hrs by sulforhodamine B assay relative to control; conditions: OVCAR-4, 48 h, read-out: Activity; method in brief: as §1
RPMI-8226 [2] = test: Anticancer activity against human RPMI8226 cells assessed as cell growth at 10 uM after 48 hrs by sulforhodamine B assay relative to control; conditions: RPMI-8226, 48 h, read-out: Activity; method in brief: as §1

Row | Compound | growth at 10 µM (EKVX) [%] | growth at 10 µM (ACHN) [%] | growth at 10 µM (SK-MEL-2) [%] | growth at 10 µM (MDA-MB-468) [%] | growth at 10 µM (SNB-75) [%] | growth at 10 µM (LOX IMVI) [%] | growth at 10 µM (HCT-116) [%] | growth at 10 µM (RXF 393) [%] | growth at 10 µM (M14) [%] | growth at 10 µM (Malme-3M) [%] | growth at 10 µM (DU-145) [%] | growth at 10 µM (KM12) [%] | growth at 10 µM (A498) [%] | growth at 10 µM (K562) [%] | growth at 10 µM (U-251) [%] | growth at 10 µM (HL-60(TB)) [%] | growth at 10 µM (NCI/ADR-RES) [%] | growth at 10 µM (OVCAR-5) [%] | growth at 10 µM (SF-268) [%] | growth at 10 µM (UACC-257) [%] | further results
1 | C=C1CC[C@@H]2[C@](C)(COC(C)=O)[C@H](OC(C)=O)CC[C@@]2(C)[C@H]1CC(Nc1ccc(S(=O)(=O)Nc2cc(C)on2)cc1)C1=CCOC1=O (stereo partly drawn) | 82 | 19.5 | 63 | 3.23 | 59.4 | -72.7 | -1.13 | 29.8 | 29.9 | 56.6 | 71.1 | 30.5 | 98.6 | 9.67 | 30 | -2.05 | 31.6 | 52.2 | 67.3 | 69 | GI50 (SW-620): 1320 nM; TGI (SW-620): 2.91 µM; CC50 (SW-620): 6.44 µM; GI50 (IGROV-1): 2360 nM; TGI (IGROV-1): 6.51 µM; CC50 (IGROV-1): 76.2 µM; GI50 (RPMI-8226 [1]): 1540 nM; TGI (RPMI-8226 [1]): 5.42 µM; CC50 (RPMI-8226 [1]): > 100 µM; growth at 10 µM (NCI-H522): -20.2%; growth at 10 µM (A549): 72.2%; growth at 10 µM (NCI-H322M): 80.4%; growth at 10 µM (OVCAR-4): 68.2%; growth at 10 µM (RPMI-8226 [2]): -15.2%
2 | C=C1CC[C@@H]2[C@](C)(COC(C)=O)[C@H](OC(C)=O)CC[C@@]2(C)[C@H]1CC(Nc1ccc(S(=O)(=O)Nc2nc(C)cc(C)n2)cc1)C1=CCOC1=O (stereo partly drawn) | 74.5 | 71.6 | 88.5 | 41 | 44.6 | -60.6 | 39.2 | 85.1 | 63.8 | 96.3 | 82.3 | 64.7 | 85.3 | 19.1 | 48.2 | 21.7 | 66.7 | 103 | 93.3 | 67.9 | growth at 10 µM (NCI-H522): 22%; growth at 10 µM (A549): 65.3%; growth at 10 µM (NCI-H322M): 97.2%; growth at 10 µM (OVCAR-4): 65%; growth at 10 µM (RPMI-8226 [2]): 2.24%
3 | C=C1CC[C@@H]2[C@](C)(COC(C)=O)[C@H](OC(C)=O)CC[C@@]2(C)[C@H]1CC(Nc1ccc(S(=O)(=O)Nc2nccc(C)n2)cc1)C1=CCOC1=O (stereo partly drawn) | 79.2 | -37.2 | 40.1 | -45.8 | 9.66 | -72.9 | -32.2 | -38.3 | 11.2 | -0.7 | 38.5 | 13.2 | 96.8 | 3.62 | 14.6 | -17.3 | 20.9 | 26.9 | 43.2 | 48.5 | GI50 (SW-620): 1600 nM; TGI (SW-620): 3.68 µM; CC50 (SW-620): 8.48 µM; GI50 (IGROV-1): 3620 nM; TGI (IGROV-1): 13.6 µM; CC50 (IGROV-1): 45.5 µM; GI50 (RPMI-8226 [1]): 1950 nM; TGI (RPMI-8226 [1]): 6.84 µM; CC50 (RPMI-8226 [1]): > 100 µM; growth at 10 µM (NCI-H522): -50.6%; growth at 10 µM (A549): 63.4%; growth at 10 µM (NCI-H322M): 64.8%; growth at 10 µM (OVCAR-4): 32.3%; growth at 10 µM (RPMI-8226 [2]): -5.56%
